This is an account of results in ChEMBL document CHEMBL1126842, “Inhibition of herpes simplex virus type 1 ribonucleotide reductase by substituted tetrapeptide derivatives” (J Med Chem, 1993).

Where a SMILES comes first, the peptide text is derived from it. [ ]: non-standard residue; d: D form. The star is where a group is joined. ξ: configuration not given here. Asp(3,3-Me2) = CC(C)(C(=O)O)[C@H](N)C(=O)O; Cyclohexanecarbonyl = O=C(C1CCCCC1)*; Butanoyl(2-Et) = CCC(CC)C(=O)*; Thr(3ξ) = CC(O)[C@H](N)C(=O)O; Tle = CC(C)(C)[C@H](N)C(=O)O; Leu(ol) = CC(C)C[C@H](N)CO; Isovaleryl = CC(C)CC(=O)*; Isobutyryl = CC(C)C(=O)*; Piperidide = C1CCN(*)CC1; Pyrrolidide = C1CCN(*)C1; X1 = CC(C)C(C(=O)*)C(C)C; Bn = c1ccc(C*)cc1

The first assay concerns the target T1, Ribonucleoside-diphosphate reductase large subunit (Homo sapiens, UniProt P23921).
T1 sequence (P23921 whole entry): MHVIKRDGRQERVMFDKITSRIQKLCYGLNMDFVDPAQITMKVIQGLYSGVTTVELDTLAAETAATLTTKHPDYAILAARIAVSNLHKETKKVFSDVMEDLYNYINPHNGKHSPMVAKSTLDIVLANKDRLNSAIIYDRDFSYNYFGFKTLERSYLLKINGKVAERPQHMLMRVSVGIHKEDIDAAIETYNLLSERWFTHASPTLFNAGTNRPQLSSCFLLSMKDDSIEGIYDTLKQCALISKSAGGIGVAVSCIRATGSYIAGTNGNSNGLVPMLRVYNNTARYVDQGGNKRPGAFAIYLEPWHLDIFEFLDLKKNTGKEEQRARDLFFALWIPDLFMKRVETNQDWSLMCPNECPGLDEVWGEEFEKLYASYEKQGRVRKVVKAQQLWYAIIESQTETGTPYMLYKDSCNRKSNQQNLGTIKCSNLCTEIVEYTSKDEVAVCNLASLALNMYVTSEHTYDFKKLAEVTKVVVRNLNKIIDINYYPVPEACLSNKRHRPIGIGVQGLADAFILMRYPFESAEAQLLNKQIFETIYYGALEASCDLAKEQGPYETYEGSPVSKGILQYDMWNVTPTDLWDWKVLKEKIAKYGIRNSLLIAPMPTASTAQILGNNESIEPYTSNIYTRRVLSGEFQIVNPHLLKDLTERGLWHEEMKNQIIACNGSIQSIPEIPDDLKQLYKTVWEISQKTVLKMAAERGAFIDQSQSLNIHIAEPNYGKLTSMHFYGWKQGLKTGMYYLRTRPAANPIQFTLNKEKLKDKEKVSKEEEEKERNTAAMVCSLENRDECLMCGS
The assay is described as follows: Tested for inhibition of human ribonucleotide reductase.
The compound `CCC(CC)C(=O)N[C@H](C(=O)N[C@@H](CC(=O)N1CCCC1)C(=O)N[C@@H](CC(=O)O)C(=O)N[C@@H](CC(C)C)C(=O)O)C(C)(C)C` ({Butanoyl(2-Et)}-[Tle]D(Pyrrolidide)DL-OH) showed an IC50 of more than 1 mM.
On the same count and under the same terms, the result for `CCC(CC)C(=O)N[C@H](C(=O)N[C@@H](CC(=O)N1CCCC1)C(=O)N[C@@H](CC(=O)O)C(=O)N[C@@H](CC(C)C)C(=O)O)[C@@H](C)CC` ({Butanoyl(2-Et)}-ID(Pyrrolidide)DL-OH) reads more than 1 mM.

System in the next assay: not listed separately
The assay is described as follows: Inhibition of Herpes simplex virus type 1 ribonucleotide reductase. The class given is functional, Human alphaherpesvirus 1. In short, it runs like this: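 IC50 taken as the mean of at least three separate determinations, with standard deviation from the mean reported; one entry came from a single determination.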
H-AGAVVNDL-OH returned an IC50 of 280 µM.
The same measure, in the same setting: in the case of `CCC(CC)C(=O)N[C@H](C(=O)N[C@@H](CC(=O)C1CCCC1)C(=O)N[C@@H](CC(=O)O)C(=O)N[C@@H](CC(C)C)C(=O)O)C(C)(C)C` it was 1.3 µM.
The compound `CC[C@H](C)[C@H](NC(=O)C(C(C)C)C(C)C)C(=O)N[C@@H](CC(=O)N1CCCC1)C(=O)N[C@@H](CC(=O)O)C(=O)N[C@@H](CC(C)C)C(=O)O` (X1-ID(Pyrrolidide)DL-OH) had a half-inhibitory concentration (IC50) of 2 µM.
On the same count and under the same terms, the result for `CC(C)C[C@H](NC(=O)[C@H](CC(=O)O)NC(=O)[C@H](CC(N)=O)NC(=O)[C@@H](N)C(C)C)C(=O)O` (H-VNDL-OH) reads more than 2000 µM; that for `CCC(CC)C(=O)N[C@H](C(=O)N[C@@H](CC(=O)N1CCCC1)C(=O)N[C@@H](CC(=O)O)C(=O)N[C@H](CO)CC(C)(C)C)C(C)(C)C`, 1.9 µM; that for `CCC(CC)C(=O)N[C@H](C(=O)N[C@@H](CC(=O)N1CCCC1)C(=O)N[C@@H](CCC(=O)O)C(=O)N[C@@H](CC(C)C)C(=O)O)C(C)(C)C` ({Butanoyl(2-Et)}-[Tle]D(Pyrrolidide)EL-OH), more than 1000 µM.
`CC[C@H](C)[C@H](NC(=O)[C@@H](N)C(C)C)C(=O)N[C@@H](CC(=O)N1CCCC1)C(=O)N[C@@H](CC(=O)O)C(=O)N[C@@H](CC(C)C)C(=O)O` (H-VID(Pyrrolidide)DL-OH) came in with a concentration for half-maximal inhibition (IC50) of 13 µM.
On the same count and under the same terms, in the case of H-YAGAVVND-OH it was more than 2000 µM.
For `CC[C@H](C)[C@H](NC(C)=O)C(=O)N[C@@H](CC(=O)N1CCCC1)C(=O)N[C@@H](CC(=O)O)C(=O)N[C@@H](CC(C)C)C(=O)O` (Ac-ID(Pyrrolidide)DL-OH), the 50% inhibitory concentration (IC50) was more than 1000 µM.
With `CCC(CC)C(=O)N[C@H](C(=O)N[C@@H](CCC(=O)N1CCCC1)C(=O)N[C@@H](CC(=O)O)C(=O)N[C@@H](CC(C)C)C(=O)O)C(C)(C)C` ({Butanoyl(2-Et)}-[Tle]E(Pyrrolidide)DL-OH), the IC50 was more than 1000 µM.
As to `CCC(CC)C(=O)N[C@H](C(=O)N[C@@H](CC(=O)N1CCCC1)C(=O)N[C@@H](CC(=O)O)C(=O)N[C@H](CO)CC(C)C)C(C)(C)C` ({Butanoyl(2-Et)}-[Tle]D(Pyrrolidide)D[Leu(ol)]), the midpoint of inhibition, the IC50, lay at 5.6 µM.
Same read-out and setting: in the case of `CCC(CC)C(=O)N[C@@H](CC(=O)O)C(=O)N[C@@H](CC(=O)N1CCCC1)C(=O)N[C@@H](CC(=O)O)C(=O)N[C@@H](CC(C)C)C(=O)O` ({Butanoyl(2-Et)}-DD(Pyrrolidide)DL-OH) it was 6.1 µM.
Same read-out and setting: the result for `CCC(CC)C(=O)N[C@H](C(=O)N[C@@H](CC(=O)N1CCCC1)C(=O)N[C@H](C(=O)N[C@@H](CC(C)C)C(=O)O)C(C)(C)C(=O)O)C(C)(C)C` ({Butanoyl(2-Et)}-[Tle]D(Pyrrolidide)[Asp(3,3-Me2)]L-OH) reads 0.18 µM; that for `CCC(CC)C(=O)N[C@H](C(=O)N[C@@H](CC(=O)N1CCCCC1)C(=O)N[C@@H](CC(=O)O)C(=O)N[C@@H](CC(C)C)C(=O)O)C(C)(C)C` ({Butanoyl(2-Et)}-[Tle]D(Piperidide)DL-OH), 1.3 µM; that for `CCC(CC)C(=O)N[C@H](C(=O)N[C@@H](CC(=O)N1CCCC1)C(=O)N[C@@H](CC(=O)O)C(=O)N[C@@H](CC(C)C)C(=O)O)C(C)(C)C` ({Butanoyl(2-Et)}-[Tle]D(Pyrrolidide)DL-OH), 0.6 µM.
Compound `CCC(CC)C(=O)N[C@@H](CCCCN)C(=O)N[C@@H](CC(=O)N1CCCC1)C(=O)N[C@@H](CC(=O)O)C(=O)N[C@@H](CC(C)C)C(=O)O` ({Butanoyl(2-Et)}-KD(Pyrrolidide)DL-OH) returned an IC50 of 14 µM.
Same read-out and setting: in the case of `CC[C@H](C)[C@H](NC(=O)C1CCCCC1)C(=O)N[C@@H](CC(=O)N1CCCC1)C(=O)N[C@@H](CC(=O)O)C(=O)N[C@@H](CC(C)C)C(=O)O` (Cyclohexanecarbonyl-ID(Pyrrolidide)DL-OH) it was 1.5 µM; in that of `CCC(CC)C(=O)NCC(=O)N[C@@H](CC(=O)N1CCCC1)C(=O)N[C@@H](CC(=O)O)C(=O)N[C@@H](CC(C)C)C(=O)O` ({Butanoyl(2-Et)}-GD(Pyrrolidide)DL-OH), 77 µM.
The same measure, in the same setting: in the case of `CCC(CC)C(=O)N[C@H](C(=O)N[C@@H](CC(=O)N1CCCC1)C(=O)N[C@@H](CC(=O)O)C(=O)N[C@H](CO)CC1CCCCC1)C(C)(C)C` it was 8.1 µM.
Still for that read-out and setting: the result for `CCC(CC)C(=O)N[C@H](C(=O)N[C@@H](CC(=O)N1CCCC1)C(=O)N[C@@H](CC(=O)O)C(=O)N[C@@H](CC(C)C)C(=O)O)[C@@H](C)O` ({Butanoyl(2-Et)}-TD(Pyrrolidide)DL-OH) reads 4.4 µM; that for H-AVVNDL-OH, 190 µM; that for `CCC(CC)C(=O)N[C@H](C(=O)N[C@@H](CC(=O)N1CCCC1)C(=O)N[C@@H](CC(=O)O)C(=O)N[C@@H](CC(C)C)C(=O)O)[C@@H](C)CC` ({Butanoyl(2-Et)}-ID(Pyrrolidide)DL-OH), 1.5 µM.
`CCOC(=O)C[C@H](NC(=O)[C@@H](NC(=O)C(CC)CC)C(C)(C)C)C(=O)N[C@@H](CC(=O)O)C(=O)N[C@@H](CC(C)C)C(=O)O` ({Butanoyl(2-Et)}-[Tle]D(OEt)DL-OH) displayed an IC50 of 4.7 µM.
On the same count and under the same terms, the result for `CCC(CC)C(=O)N[C@@H](C)C(=O)N[C@@H](CC(=O)N1CCCC1)C(=O)N[C@@H](CC(=O)O)C(=O)N[C@@H](CC(C)C)C(=O)O` ({Butanoyl(2-Et)}-AD(Pyrrolidide)DL-OH) reads 11 µM; that for `CCC(CC)C(=O)N[C@H](C(=O)N[C@@H](CC(=O)N1CCCC1)C(=O)N[C@@H](C)C(=O)N[C@@H](CC(C)C)C(=O)O)C(C)(C)C` ({Butanoyl(2-Et)}-[Tle]D(Pyrrolidide)AL-OH), more than 1000 µM; that for `CC[C@H](C)[C@H](NC(=O)CC(C)C)C(=O)N[C@@H](CC(=O)N1CCCC1)C(=O)N[C@@H](CC(=O)O)C(=O)N[C@@H](CC(C)C)C(=O)O` (Isovaleryl-ID(Pyrrolidide)DL-OH), 3 µM.
For `CCC(CC)C(=O)N[C@H](C(=O)N[C@@H](CC(=O)N1CCCC1)C(=O)N[C@@H](CC(=O)O)C(=O)N[C@@H](C)C(=O)O)C(C)(C)C` ({Butanoyl(2-Et)}-[Tle]D(Pyrrolidide)DA-OH), the IC50 is more than 1000 µM.
Still for that read-out and setting: in the case of `CCC(CC)C(=O)N[C@H](C(=O)N[C@@H](CC(=O)N1CCCC1)C(=O)N[C@@H](CC(=O)O)C(=O)NC(CO)CO)C(C)(C)C` it was more than 1000 µM; in that of `CCC(CC)C(=O)N[C@H](C(=O)N[C@@H](CC(N)=O)C(=O)N[C@@H](CC(=O)O)C(=O)N[C@@H](CC(C)C)C(=O)O)C(C)(C)C` ({Butanoyl(2-Et)}-[Tle]NDL-OH), 100 µM; in that of `CCC(CC)C(=O)N[C@H](C(=O)N[C@@H](CC(=O)N1CCCC1)C(=O)N[C@@H](CC(=O)O)C(=O)N[C@@H](CC(C)C)C(=O)O)C(C)OCc1ccccc1` (stereo partly drawn) ({Butanoyl(2-Et)}-[Thr(3ξ)](Bn)D(Pyrrolidide)DL-OH), 3.1 µM.
`CC[C@H](C)[C@H](NC(=O)C(C)C)C(=O)N[C@@H](CC(=O)N1CCCC1)C(=O)N[C@@H](CC(=O)O)C(=O)N[C@@H](CC(C)C)C(=O)O` (Isobutyryl-ID(Pyrrolidide)DL-OH) registered an IC50 of 10 µM.
Still for that read-out and setting: in the case of `CC(C)C[C@H](NC(=O)[C@H](CC(=O)O)NC(=O)[C@H](CC(N)=O)NC(=O)[C@@H](NC(=O)[C@@H](NC(=O)[C@H](C)NC(=O)CNC(=O)[C@H](C)NC(=O)[C@@H](N)Cc1ccc(O)cc1)C(C)C)C(C)C)C(=O)O` it was 38 µM; in that of `CCC(CC)C(=O)N[C@H](C(=O)N[C@@H](CC(=O)N1CCCC1)C(=O)N[C@@H](CC(=O)O)C(=O)NCCC(C)(C)C)C(C)(C)C`, 19 µM.
`CCC(CC)C(=O)N[C@H](C(=O)N[C@@H](CCC1CCCC1)C(=O)N[C@@H](CC(=O)O)C(=O)N[C@@H](CC(C)C)C(=O)O)C(C)(C)C` showed an IC50 of 64 µM.
Same read-out and setting: in the case of `CCNC(=O)C[C@H](NC(=O)[C@@H](NC(=O)C(CC)CC)C(C)(C)C)C(=O)N[C@@H](CC(=O)O)C(=O)N[C@@H](CC(C)C)C(=O)O` ({Butanoyl(2-Et)}-[Tle]D(NHEt)DL-OH) it was 6.9 µM; in that of H-GAVVNDL-OH, 220 µM.
